Assay results collected from several papers.
Medium: plasma

Structure (SMILES) | test system | conditions | bioavailability
CNC(=O)c1cccc(-c2ccc(O[C@H]3O[C@H](CO)[C@@H](O)[C@H](O)[C@@H]3O)c(C)c2)c1 | male Sprague-Dawley rat | oral, 10 mg/kg, single dose | 1.34%
N#Cc1ccc(-c2ccc(C[C@@H](C#N)NC(=O)C3(N)CCOCC3)cc2)cc1 | Sprague-Dawley rat | oral, 3 mg/kg | 92%
Cn1cc(-c2cc(N3CCCCS3(=O)=O)ccc2Oc2ccc(F)cc2F)c2c(F)c[nH]c2c1=O | Sprague-Dawley rat | oral, 3 mg/kg | 20 to 30%
Oc1c(-c2cccnc2)cnn1-c1ccccn1 | rat | oral, 30 mg/kg | 35%
N#C[C@]1(CO)O[C@@H](n2cnc3c(=O)[nH]c(N)nc32)C[C@@H]1O | male Sprague-Dawley rat | oral, 1 mg/kg | ~70%
COCCOC(=O)C1=C(C)NC(C)=C(C(=O)OC(C)C)C1c1cccc([N+](=O)[O-])c1 (centres unmarked) | male Sprague-Dawley rat | oral, 12 mg/kg | 21.9%
CC1(C)CCN(c2c(C#N)c(=O)[nH]c3cccnc23)CC1 | male Wistar rat | oral | 61%
Cl.Clc1ccc2c(c1)nc(N1CCNCC1)n2Cc1ccccc1 | rat | oral, 5 mg/kg | 42%
C#Cc1cnc2nc(O)n(C(CC)CC)c2n1 | Sprague-Dawley rat | oral, 1 mg/kg | > 90%
Oc1c(-n2ccnn2)cnn1-c1cc(N2CCOCC2)ncn1 | male rat | oral, 5 mg/kg | 34%
Cc1c(-c2ccccc2)cccc1N1C(=O)c2cc(CN[C@H](C(=O)O)C(C)O)c(OCc3cccc(C#N)c3)cc2C1=O (some centres unmarked) | Sprague-Dawley rat | oral, 50 mg/kg | 0.31%
CC(C)(O)[C@H]1CC[C@H](Nc2ccc3ncc(-c4cccc(C(F)(F)F)c4)n3n2)CC1 | female Sprague-Dawley rat | oral, 40 mg/kg | 39%
COc1ccc2c(=O)oc3c(OC)cc(CC(O)CN(C)C)c4c(=O)oc1c2c34 (centres unmarked) | rat | oral | ~37%
CCOC(=O)[C@@]12C[C@@H]1[C@@H](n1ccc3c(NC)nc(C#Cc4ccc(Cl)s4)nc31)[C@H](O)[C@@H]2O | male Sprague-Dawley rat | oral, 3 mg/kg | 92.3%
COCCOc1cc(CC2CCN(CCc3ccc4c(c3)C(=O)CCO4)CC2)ccc1Br.O=S(=O)(O)c1ccccc1 | male rat | oral, 10 mg/kg | 7.3%
CCc1cc(OC)c2nccc(N3CCc4c(cc(Cn5ccnc5)cc4-c4cn(C)nc4C(F)(F)F)C3=O)c2c1 | male Sprague-Dawley rat | oral, 50 mg/kg | 65%
CC[C@H](C)[C@H](NC(=O)[C@H](Cc1ccccc1)NC(=O)[C@H](CCC(=O)O)NC(=O)[C@H](CCCNC(=N)N)NC(=O)[C@H](C)NC(=O)[C@H](C)NC(=O)[C@H](CCC(N)=O)NC(=O)[C@H](CCC(=O)O)NC(=O)[C@H](CCC(=O)O)NC(=O)[C@H](CC(C)C)NC(=O)[C@H](Cc1ccc(O)cc1)NC(=O)[C@H](CO)NC(=O)[C@H](CO)NC(=O)[C@@H](NC(=O)[C@H](CC(=O)O)NC(=O)[C@H](CO)NC(=O)[C@@H](NC(=O)[C@H](Cc1ccccc1)NC(=O)[C@@H](NC(=O)CNC(=O)[C@H](CCC(=O)O)NC(=O)[C@H](C)NC(=O)CCc1c[nH]cn1)[C@@H](C)O)[C@@H](C)O)C(C)C)C(=O)N[C@@H](C)C(=O)N[C@@H](Cc1c[nH]c2ccccc12)C(=O)N[C@@H](CC(C)C)C(=O)N[C@H](C(=O)N[C@@H](CCCNC(=N)N)C(=O)NCC(=O)N[C@@H](CCCNC(=N)N)C(=O)N[C@@H](CCCCNC(=O)COCCOCCNC(=O)COCCOCCNC(=O)CC[C@H](NC(=O)CCCCCCCCCCCCCCCCC(=O)O)C(=O)O)C(=O)O)C(C)C | rat | subcutaneous, 20 nmol/kg | 38.7%
